# Measured values pooled from the literature.
# Protocols differ between the studies behind these lines.
# MTNR1A: Melatonin receptor type 1A (MTNR1A, Homo sapiens, UniProt P48039)
SMILES,target,assay,test system,conditions,quantity,result
Cc1ccccc1N(C)C(=O)Oc1nsnc1N1CCCCC1,"Fatty-acid amide hydrolase 1 (FAAH, Homo sapiens, UniProt O00519)","enzyme activity, inhibitor",,"10 µM, cell membranes",inhibition,40%
COc1ccc2[nH]cc(CCNC(=O)CI)c2c1,MTNR1A,"β-arrestin recruitment, agonist",CHO-K1,90 min,Emax,92%
C#Cc1n[nH]c2c(-c3cn(C(C)c4ccccn4)c(=O)[nH]c3=O)cc(F)cc12 (centres unmarked),"Myotonin-protein kinase (DMPK, Homo sapiens, UniProt Q09013)","enzyme activity, inhibitor",,1 µM,inhibition,1.2%
COc1ccc2cccc(C(CO)CNC(=O)CF)c2c1 (centres unmarked),MTNR1A,"β-arrestin recruitment, agonist",CHO-K1,90 min,Emax,101%
Nc1ncc(-c2nc(N3CCOCC3)nc(N3CCOCC3)n2)c(C(F)F)n1,"Serine/threonine-protein kinase SIK3 (SIK3, Homo sapiens, UniProt Q9Y2K2)","binding, competition with immobilised ligand",,10 µM,remaining binding,72%
CCN(CC)CCCC[C@H](NC(=O)[C@H](CC(C)C)NC(=O)[C@H](C)NC(=O)[C@H](Cc1ccccc1)NC(=O)c1ccc(C(C)(C)C)cc1)C(=O)N[C@@H](CO)C(=O)OC,MTNR1A,"ligand displacement, radioligand",,10 µM,remaining binding,92.1%
Cc1nn(C)cc1-c1nc2c(N3CCN(Cc4ccc(Cl)cc4)CC3)c(Cl)cnc2[nH]1,"Receptor-type tyrosine-protein kinase FLT3 (FLT3, Homo sapiens, UniProt P36888, K663Q)","binding, competition with immobilised ligand",,1 µM,remaining binding,0.8%
COc1ncccc1-c1cnn2ccc(N3CCN(C(=O)OC(C)C)CC3)nc12,"Activin receptor type-2B (ACVR2B, Homo sapiens, UniProt Q13705)","binding, competition with immobilised ligand",,1 µM,remaining binding,69%
